Screening results deposited in PubChem BioAssay by Johns Hopkins Ion Channel Center.
Sampled rows, rich in hits. Any-hit rate of the full collection: about 3.7%.
hERG rescue – compounds protecting human hERG from proarrhythmic drug block; Q12809; CHO-hERG, FluxOR thallium flux, dofetilide IC70 present; hit rate 0.51% among 310,000; activation (rescue from dofetilide block), less the hit threshold, % at 10 µM;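 active = activation above the mean of controls blocked by dofetilide plus 5 SD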;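 note: thallium influx through hERG after potassium depolarization seen as dye fluorescence rise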
KCNK9 block – human KCNK9 channel inhibition; HEK293 KCNK9, FluxOR thallium flux fluorescence; active compounds read low; AID 488922; Q9NPC2; B-score at 10 µM; hit rate 1.2% among 310,000;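 active = ratio B-score over 3 SD below the library mean, with starting fluorescence within 5 SD of its mean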;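 note: negative B-score means less thallium flux so channel inhibition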
Kir21 block – blocks the mouse Kir2.1 inward-rectifier potassium channel | P35561 | HEK293-Kir2.1, FluxOR thallium flux fluorescence; active compounds read low | B-score at 10 µM | hit rate 0.85% among 310,000;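 active = fluorescence ratio B-score at or below minus 3 SD of library scores, with starting-brightness B-score within 2 SD, cut at about -4.2 in these data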;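 note: channel flux triggered by added potassium and thallium sulfate stimulus; B-score of peak minus minimum fluorescence over baseline after thallium stimulus; more negative B-score means stronger Kir2.1 block with less thallium influx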
Target sequence (P35561 whole entry, looked up): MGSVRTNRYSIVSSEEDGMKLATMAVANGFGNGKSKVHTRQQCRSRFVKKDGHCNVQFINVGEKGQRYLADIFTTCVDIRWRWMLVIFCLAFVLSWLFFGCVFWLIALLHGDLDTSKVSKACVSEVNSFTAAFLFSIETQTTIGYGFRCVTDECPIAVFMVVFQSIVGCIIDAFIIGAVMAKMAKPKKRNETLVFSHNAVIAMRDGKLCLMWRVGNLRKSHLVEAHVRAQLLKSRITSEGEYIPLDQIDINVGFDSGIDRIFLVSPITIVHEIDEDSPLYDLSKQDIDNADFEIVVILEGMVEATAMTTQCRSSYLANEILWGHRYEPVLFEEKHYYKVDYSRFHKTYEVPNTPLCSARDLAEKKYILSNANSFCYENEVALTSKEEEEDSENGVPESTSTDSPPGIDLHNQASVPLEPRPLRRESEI
KCNK3 inh – human KCNK3 channel inhibition, primary screen; O14649; CHO-KCNK3 thallium flux, FluxOR fluorescence; active compounds read low; B-score at 10 µM; hit rate 0.84% among 340,000;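 active = B-score under library mean minus 4 SD, starting fluorescence ratio at most library mean plus 5 SD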;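 note: more negative B-score means stronger inhibition of thallium flux through KCNK3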
KCNQ1 block – human KCNQ1 channel inhibition; B-score at 10 µM; CHO-K1 KCNQ1, FluxOR thallium flux fluorescence; active compounds read high; hit rate 1.3% among 310,000;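 active = compounds whose thallium flux B-score, printed positive for inhibition, exceeds three library SD while starting fluorescence stays within three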;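 note: channel opened by potassium depolarization with thallium stimulus after 20 min compound exposure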
KCNQ1 pot – potentiators or activators of human KCNQ1 potassium channel; P51787; CHO-K1 KCNQ1, thallium flux FluxOR fluorescence; active compounds read high; B-score at 10 µM; hit rate 0.35% among 310,000;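 active = fluorescence ratio B-score, a plate-corrected score, at least three library SD, with initial intensity B-score within 5 SD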
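Test system: CHO-K1 cells stably expressing KCNQ1 / Medium: assay buffer / Also added: depolarizing K+/Tl+ stimulus, K2SO4 and Tl2SO4 each 12.5 mM in 5x stock / Incubation: 90 min dye loading and 20 min compound exposure, both at room temperature / Signal: thallium influx via FluxOR fluorescence, kinetic imaging / Evaluation: B score of baseline-normalized fluorescence ratio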
Each line names hits and unclear results; the compound was inactive in the other large screens.

Cc1cc(/C=C2/SC(=S)N(c3cccc(C(F)(F)F)c3)C2=O)c(C)n1-c1cccnc1	KCNQ1 block 6
O=C(/C=C/c1cn(CC(O)CN2CCCCC2)c2ccccc12)c1cccs1 (stereo not drawn)	KCNQ1 block 7
O=C(COC(=O)CCCc1nc2ccccc2s1)NC(=O)NCc1ccco1	hERG rescue 6.4
CCOc1ncccc1C(=O)Nc1ccc(S(=O)(=O)N2CC(C)CC(C)C2)cc1 (stereo not drawn)	none (no result: hERG rescue, KCNK9 block, Kir21 block, KCNQ1 block, KCNQ1 pot)
CC(Oc1ccc(Br)cc1)C(=O)N1CCc2ccccc21 (stereo not drawn)	none
Cc1ccc(-c2nc(Nc3ccc(O)cc3)c3ccccc3n2)cc1	none
O=C(N/N=C/c1c[nH]c2ccccc12)c1sc2ccccc2c1Cl	none
O=C1NC(=O)/C(=C/c2cccc3ccccc23)S1	KCNQ1 block 6
COCCNC(=O)c1cccc(Nc2nc(-c3ccccc3)c3cc(Cl)ccc3n2)c1	KCNK9 block -6.81
COc1ccc(S(=O)(=O)N(CC(=O)NC2CCCCC2)c2ccc(F)cc2)cc1	none
OC(c1ccccc1)(C1CCCCC1)C(CN1CCOCC1)c1ccccc1 (stereo not drawn)	KCNQ1 block 6
COc1ccccc1NS(=O)(=O)c1ccc(S(=O)(=O)N2CCOCC2)cc1	none
CNC(=O)c1ccc(NC(=O)CN2c3cccc4cccc(c34)S2(=O)=O)cc1	hERG rescue 14
COc1ccc(-c2csc3ncn(-c4ccccc4OC)c(=O)c23)cc1OC	none
CCCCCCCCCS(=O)(=O)N/N=C/c1cccc([N+](=O)[O-])c1	KCNQ1 block 8
CN(C)c1ccc(N=Nc2ccccc2C(=O)OCC(=O)N2CCCC2)cc1	none
CCOC(=O)Nc1c(O)ccc2oc(C)c(-c3ccccc3)c12	Kir21 block -15
Cc1ccc(C)c(N2CCN(c3ncccc3[N+](=O)[O-])CC2)c1	KCNK9 block -6.6
Cc1nn(C)c(C)c1NS(=O)(=O)c1cccc(Br)c1	none
CC(/C=C1\SC(=S)N(c2ccc(C(=O)O)cc2)C1=O)=C\c1ccccc1	hERG rescue 5.1
CCOc1ccc(NC(=O)CN(C)C(=O)c2ccccc2OCc2c(C)noc2C)cc1OCC	none
COc1ccc(NS(=O)(=O)c2cc(NC(=O)c3ccc(=O)[nH]c3)ccc2N2CCCC2)cc1	none
Cc1ccc2c(c1)c(/C=C/c1cc[n+](C)cc1)c(C)n2C	none
COc1ccc(-c2cccc(CCC(=O)N3CCN(c4cc(C)ccc4C)CC3)c2)cc1	none (no result: hERG rescue, KCNK9 block, Kir21 block, KCNQ1 block, KCNQ1 pot)
COc1ccc2cc(CN(Cc3cccnc3)S(=O)(=O)c3ccccc3)c(=O)[nH]c2c1	none
COc1ccc(CN2[C@@H](CC(=O)O)c3ccc(C(F)(F)F)cc3S2(=O)=O)cc1	none (no result: KCNK3 inh)
COc1ccc(C(=O)/C=C/c2cccc(OCc3ccccc3)c2)cc1CSCC(=O)O	Kir21 block -6.2
Cc1ccccc1C(=O)Nc1ccc(-c2nc3ccc(C(=O)c4ccccc4)cc3[nH]2)cc1	KCNQ1 block 6
O=C(COC(=O)Cc1ccc(Cl)cc1)NC1CCCC1	none (no result: hERG rescue, KCNK9 block, Kir21 block, KCNQ1 block, KCNQ1 pot)
COc1ccc2cc(C(=O)N/N=C/c3sc4ccccc4c3O)ccc2c1	KCNQ1 block 9
O=C(Oc1cccc2c(O)cccc12)c1ccccc1	Kir21 block -5.4
CC(=O)c1ccc2c(c1)CC1(C2)Cc2cc3c(cc2C1)C(=O)CC3 (stereo not drawn)	none (no result: hERG rescue, KCNK9 block, Kir21 block, KCNQ1 block, KCNQ1 pot)
COCCCNC(=S)N1CCN(c2nc3ccccc3s2)CC1	none
Cc1nn(-c2ccccc2)c(C)c1/C=N/NC(=O)c1cc(-c2cccs2)[nH]n1	none
Cc1nc(NC(=O)CSc2nnnn2Cc2ccccc2)sc1C	hERG rescue 5.0
Cc1ccccc1CSCC(=O)Nc1ccccc1-c1ccccc1	Kir21 block -6.9
CCOc1ccc(-c2csc(/C(C#N)=C\c3ccc(O)c([N+](=O)[O-])c3)n2)cc1	KCNQ1 block 6
O=C(O)Cc1ccc(O)c(O)c1	none
CCOC(=O)CN1C(=O)N[C@@H](c2ccccc2)C(C(=O)OC)=C1C	none (no result: hERG rescue, KCNK9 block, Kir21 block, KCNQ1 block, KCNQ1 pot)
CC(C)(C)c1cc(Cl)ccc1OCCn1ccnc1	Kir21 block -5.58
O=C(CNC(=O)c1ccc(F)cc1)N/N=C/c1cc(Br)ccc1OCc1ccccc1	none
CC(=O)Cc1nsc(NC(=O)c2cccs2)n1	hERG rescue 12
CNCc1ccccc1Sc1cccc2ccccc12	Kir21 block -15.4, KCNQ1 pot 8
Cc1ccc(S(=O)(=O)N2CCOCC2)cc1C(=O)NCCCn1ccnc1	hERG rescue 4.7
COC(=O)[C@H](Cc1ccccc1)NC(=O)Cn1ccc(NC(=O)OCc2ccccc2)nc1=O	none (no result: hERG rescue, KCNK9 block, Kir21 block, KCNQ1 block, KCNQ1 pot)
O=C(Cn1nc(-c2ccccc2)c2ccccc2c1=O)Nc1ccc(O)cc1	hERG rescue 15.2
CCOc1ccc(NC(=O)c2ccc3c(c2)CCN3S(C)(=O)=O)cc1	hERG rescue 11
O=C(/C=C/c1cccnc1)c1ccc(F)c(F)c1	Kir21 block -5.3
COc1ccc(C(C(=O)Nc2ccc(C(C)C)cc2)N(Cc2ccco2)C(=O)CC2NC(=O)NC2=O)cc1 (stereo not drawn)	KCNQ1 block 6
CCOC(=O)C1=C(CS(=O)(=O)c2ccc(F)cc2)NC(=O)NC1c1cc(OC)c(O)c(OC)c1 (stereo not drawn)	none
CC(=O)Nc1ccc(SCC(=O)Nc2ccccc2-c2ccccc2)cc1	Kir21 block -4.3
C=CC[C@H]1CC(Cc2ccccc2)=C[C@H](CC=C)N1	Kir21 block -6.5
CCN(CC)S(=O)(=O)c1ccc(NC(=O)COc2nc3ccccc3nc2N2CCOCC2)cc1	none
CCCCN1C(=O)C(=O)N(CC(=O)NC2CCCc3ccccc32)C1=O (stereo not drawn)	none
C[C@]12CCC(O)CC1=CCC1C2CC[C@]2(C)/C(=N\NC(N)=S)CCC12 (stereo partly drawn)	none
Cn1nc(OC(=O)Nc2ccc(Cl)cc2)cc1C(F)(F)F	KCNQ1 block 8 (no result: KCNK3 inh)
CN1C(=O)/C(=C/c2ccc(O)c([N+](=O)[O-])c2)N(C)C1=S	none
CN(Cc1ccccc1N1CCCC1)C(=O)c1cc2ccccc2o1	KCNK3 inh -11 (no result: hERG rescue, KCNK9 block, Kir21 block, KCNQ1 block, KCNQ1 pot)
COc1ccccc1C(CNC(=O)C(C)Oc1ccc(Br)cc1)N1CCCC1 (stereo not drawn)	Kir21 block -5.8
CCCCCCCCCn1c2c(c(=N)c3c1CCC3)CCCC2	Kir21 block -15, KCNK3 inh -12, KCNQ1 block 10
